What was measured:
Cavia porcellus = organism: Cavia porcellus; assay: Selectivity for sigma 2 receptor over sigma 1 receptor in guinea pig brain membrane; type: cell membranes
Procedure, shortened: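 Selectivity is the ratio of sigma1 Ki to sigma2 Ki. Sigma1 Ki came from [3H](+)-pentazocine competition and sigma2 Ki from [3H]DTG competition with (+)-pentazocine mask, both in male guinea pig brain membranes.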

[1] = target: T1, Sigma non-opioid intracellular receptor 1 (Cavia porcellus, UniProt Q60492); assay: Displacement of [3H](+)-pentazocine from sigma 1 receptor in guinea pig brain membrane; type: cell membranes
Procedure, shortened: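 Male guinea pig brain membranes (0.25 mg protein) were incubated with 1.0 nM [3H](+)-pentazocine in 50 mM Tris-HCl (pH 7.4, 25 °C) for 150 min at 37°C. Haloperidol (1.0 µM) defined nonspecific binding. Ten log-spaced test concentrations were used, in water with 0.1% HOAc/1.0% EtOH. Bound radioactivity was collected on PEI-soaked GF/B filters and counted by scintillation.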

[2] = Displacement of [3H]DTG from sigma 2 receptor in guinea pig brain membrane; type: cell membranes, Cavia porcellus
Procedure, shortened: (§1)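 Male guinea pig brain membranes (0.25 mg protein) were incubated with 3.0 nM [3H]DTG plus 200 nM (+)-pentazocine as sigma1 mask. Buffer was 50 mM Tris-HCl, pH 8.0, and incubation was 120 min at 25 °C. DTG (100 µM) defined nonspecific binding. Ten log-spaced test concentrations were used. Filters were PEI-soaked GF/B, read by scintillation counting. Ki given as mean ± SEM, n = 3–5.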

[3] = Displacement of [3H]DTG from sigma 2 receptor in guinea pig brain membrane at pH 8.0 at 25 degC; type: cell membranes, Cavia porcellus; procedure, shortened: as §1
[4] = target: T1, Sigma non-opioid intracellular receptor 1; assay: Displacement of [3H](+)-pentazocine from sigma 1 receptor in guinea pig brain membrane at pH 8.0 at 25 degC; type: cell membranes
Procedure, shortened: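 This alternative sigma1 regimen used guinea pig brain membranes with 3.0 nM [3H](+)-pentazocine in pH 8.0 buffer. Incubation was 120 min at 25 °C. Nonspecific binding was defined with 10 µM (+)-pentazocine. Bound ligand was separated by filtration and counted by scintillation.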

T1 sequence (Q60492 whole entry): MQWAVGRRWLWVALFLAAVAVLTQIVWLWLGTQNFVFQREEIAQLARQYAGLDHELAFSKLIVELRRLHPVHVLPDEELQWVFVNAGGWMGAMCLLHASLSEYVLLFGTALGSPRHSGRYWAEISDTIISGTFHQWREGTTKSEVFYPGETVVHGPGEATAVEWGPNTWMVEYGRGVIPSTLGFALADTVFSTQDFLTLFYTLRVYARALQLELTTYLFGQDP

SMILES | Ratio Ki (Cavia porcellus) | Ki [1] [nM] | Ki [2] [nM] | IC50 [3] [nM] | IC50 [4] [nM]
COc1ccc(CCNCCCCNC(=O)c2cc(Br)cc(OC)c2OC)cc1OC | 0.2 | 880 | 4620 |  | 
COc1cc2c(cc1OC)CN(CCCCNC(=O)c1cc(Br)cc(OC)c1OC)CC2 |  |  | 2.7 | 3 | 1890

Other lines, results leading:

Ratio Ki (Cavia porcellus) | Ki [1] [nM] | Ki [2] [nM] | IC50 [3] [nM] | IC50 [4] [nM] | SMILES
4 | 82.2 | 20.7 |  |  | COc1cc(Br)cc(C(=O)NCCCCN2CCc3cc4c(cc3C2)OCO4)c1OC
44 | 1430 | 32.6 |  |  | COc1cc(Br)cc(C(=O)NCCCCN2CCc3cc4c(cc3C2)OCCCO4)c1OC
16 | 338 | 21.7 |  |  | COc1cc(Br)cc(C(=O)NCCCCN2CCc3cc4c(cc3C2)OCCO4)c1OC
